The values below come from paper PMC9948202 (ACS Omega, 2023).

One test has as its system NTS1. The settings on record: cited from earlier work.
In another test the target is hNTS1. The note with it: read-out: Ki toward hNTS1; cited from earlier work.
The test system of the next test is hNTS2. The note with it: cited from earlier work.
The target in a further test is NTS2 (Homo sapiens, UniProt O95665). The test can be described thus: Calcium imaging assay. Type of test: cell-based. Put shortly:
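HT-29 cells grown overnight on glass slides (5 × 10^5 cells, 37 °C, 5% CO2), loaded 30 min in the dark with 100 μM fluo-8 AM, 0.4% pluronic acid and 2.5 mM probenecid in RPMI. Perfused with bicarbonate-glucose buffer (95% O2/5% CO2, pH 7.4, room temperature), washed 10 min. Test compound 10–11 to 10–5 M by rapid perfusion; levocabastine as positive control. Ex 490/Em 514 nm; ΔF/F (%) vs baseline, normalized to levocabastine stimulation; twice in duplicate, 20 cells analysed.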

Chain of NTS2 (O95665 whole entry, the tested form may be a part): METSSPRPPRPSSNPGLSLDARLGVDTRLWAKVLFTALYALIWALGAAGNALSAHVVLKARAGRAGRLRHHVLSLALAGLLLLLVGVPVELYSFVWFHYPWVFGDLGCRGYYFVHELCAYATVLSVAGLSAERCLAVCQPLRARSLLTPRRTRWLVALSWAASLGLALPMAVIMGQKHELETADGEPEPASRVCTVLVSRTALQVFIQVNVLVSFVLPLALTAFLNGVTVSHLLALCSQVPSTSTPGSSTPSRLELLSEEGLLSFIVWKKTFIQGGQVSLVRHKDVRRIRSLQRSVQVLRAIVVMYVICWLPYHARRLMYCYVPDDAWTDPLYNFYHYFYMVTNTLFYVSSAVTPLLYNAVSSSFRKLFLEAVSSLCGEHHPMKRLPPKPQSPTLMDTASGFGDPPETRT

As usually defined, the Ki is the dissociation constant of the complex between target and ligand, obtained from inhibition or displacement. Consider “H-Lys-Lys-Pro-(D)Trp-Ile-TMSAla-OH [JMV 5504]”, for which, in the test with NTS1, the hypothermic effect entry was “no hypothermic effect”. The results for the inhibition constant Ki at hNTS1 and at hNTS2 (read-out: Ki toward hNTS2) were 3600 nM and 8.5 nM, respectively. Further, the “selectivity index hNTS1/hNTS2” value in the test with hNTS2 is 423.
The EC50 is the concentration at which the effect is half-maximal. Turning to `C[C@@H]1CN([C@H]2CC[C@](C#N)(c3ccc(F)cc3)CC2)CC[C@]1(C(=O)O)c1ccccc1` [levocabastine], the EC50 at NTS2 stood at 118 nM.
